# Results: ChEMBL document CHEMBL5724801, “EUbOPEN Chemogenomics Library - Multiplex” (2024)
# Several values for one entry are separate records, joined by “and”; a condition that tells them apart may be missing. Identical values can stand only once.
# System: U2OS
# Test: Multiplex assay against U2OS
# Assay type: toxicity, cell-based
# Settings: human
# In short: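 Live cells were stained at seeding with Hoechst33342, BioTracker Green Microtubule Cytoskeleton Dye, MitoTracker Red and Annexin V Alexa Fluor 680. Following compound addition, they were imaged on a CQ1 microscope at 37°C and 5% CO2 and gated by CellPathfinder machine learning into Hoechst high-intensity objects or normal cells, with normal cells split into healthy, pyknosed or fragmented nuclei and pyknosed cells into mitotic or apoptotic. Tubulin, mitochondrial-mass and membrane-permeability phenotypes are per cents of healthy-nucleus cells.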
# [1] = 12 h, 1 µM, compound concentration 1 uM
# [2] = 12 h, 10 µM, compound concentration 10 uM
# [3] = 24 h, 1 µM, compound concentration 1 uM
# [4] = 24 h, 10 µM, compound concentration 10 uM
# [5] = 48 h, 1 µM, compound concentration 1 uM
# [6] = 48 h, 10 µM, compound concentration 10 uM
compound,measurement,setting,value
Cn1cnc(-c2cnc(O[C@H]3CCN(C(=O)Cc4ccc(OC(F)(F)F)cc4)C[C@H]3F)c(C(N)=O)c2)c1,Population Apoptotic (%),[1],46.88% and 25%
same,Population Healthy Nuclei (%),[1],91.05% and 84.18%
same,Population Hoechst High Intensity Objects (%),[1],0%
same,Population Mitotic Cells (%),[1],53.12% and 75%
same,Population Normal (%),[1],100%
same,Population Pyknosed Nuclei (%),[1],8.42% and 13.56%
same,Population Apoptotic (%),[2],38.46% and 23.33%
same,Population Healthy Nuclei (%),[2],82.47% and 74.67%
same,Population Hoechst High Intensity Objects (%),[2],0.26% and 0%
same,Population Mitotic Cells (%),[2],61.54% and 76.67%
same,Population Normal (%),[2],99.74% and 100%
same,Population Pyknosed Nuclei (%),[2],16.75% and 20%
same,Population Apoptotic (%),[3],37.74% and 45.16%
same,Population Healthy Nuclei (%),[3],89.71% and 85.37%
same,Population Hoechst High Intensity Objects (%),[3],0.17% and 0%
same,Population Mitotic Cells (%),[3],62.26% and 54.84%
same,Population Normal (%),[3],99.83% and 100%
same,Population Pyknosed Nuclei (%),[3],9.09% and 12.6%
same,Population Apoptotic (%),[4],46.15% and 28.21%
same,Population Healthy Nuclei (%),[4],86.69% and 75.26%
same,Population Hoechst High Intensity Objects (%),[4],0% and 0.51%
same,Population Mitotic Cells (%),[4],53.85% and 71.79%
same,Population Normal (%),[4],100% and 99.49%
same,Population Pyknosed Nuclei (%),[4],12.36% and 20.1%
same,Population Apoptotic (%),[5],32.56% and 44.19%
same,Population Healthy Nuclei (%),[5],89.01% and 86.44%
same,Population Hoechst High Intensity Objects (%),[5],0% and 0.24%
same,Population Mitotic Cells (%),[5],67.44% and 55.81%
same,Population Normal (%),[5],100% and 99.76%
same,Population Pyknosed Nuclei (%),[5],7.88% and 10.41%
same,Population Apoptotic (%),[6],53.41% and 48.57%
same,Population Healthy Nuclei (%),[6],86.7% and 85.71%
same,Population Hoechst High Intensity Objects (%),[6],0%
same,Population Mitotic Cells (%),[6],46.59% and 51.43%
same,Population Normal (%),[6],100%
same,Population Pyknosed Nuclei (%),[6],9.51% and 11.63%
